Data from ChEMBL document CHEMBL1158122, “Anti-inflammatory, anti-tumor-promoting, and cytotoxic activities of constituents of marigold (Calendula officinalis) flowers” (J Nat Prod, 2006).

Columns and labels:
Raji [1] = test: Inhibition of TPA-induced EBV-early antigen activation in human Raji cells at 10 molar ratio relative to TPA; format: cell-based; design: scale not given: the % may be the effect or the level left; conditions: human gammaherpesvirus 4
[2] = Inhibition of TPA-induced EBV-early antigen activation in human Raji cells relative to TPA; format: cell-based, human gammaherpesvirus 4
[3] = Cytotoxicity against human Raji cells assessed as cell viability at 1000 molar ratio; format: cell-based; conditions: read-out: Activity
In short: (§1)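 Raji cells were treated with 32 pmol TPA to induce EBV early antigen activation. The test agent was added at 10, 100, 500 or 1000 mol ratio relative to TPA, and Raji cell viability was measured alongside EA activation.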

[4] = Cytotoxicity against human Raji cells assessed as cell viability at 500 molar ratio; format: cell-based; conditions: read-out: Activity; in short: as §1
[5] = Cytotoxicity against human Raji cells assessed as cell viability at 100 molar ratio; format: cell-based; conditions: read-out: Activity; in short: as §1
[6] = Cytotoxicity against human Raji cells assessed as cell viability at 10 molar ratio; format: cell-based; conditions: read-out: Activity; in short: as §1
Raji [7] = test: Inhibition of TPA-induced EBV-early antigen activation in human Raji cells at 1000 molar ratio relative to TPA; format: cell-based; design: scale not given: the % may be the effect or the level left; conditions: human gammaherpesvirus 4
Raji [8] = test: Inhibition of TPA-induced EBV-early antigen activation in human Raji cells at 500 molar ratio relative to TPA; format: cell-based; design: scale not given: the % may be the effect or the level left; conditions: human gammaherpesvirus 4
Raji [9] = test: Inhibition of TPA-induced EBV-early antigen activation in human Raji cells at 100 molar ratio relative to TPA; format: cell-based; design: scale not given: the % may be the effect or the level left; conditions: human gammaherpesvirus 4
Mus musculus = test: Antiinflammatory activity against TPA-induced ear edema in mouse; format: functional
In short: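 Specific-pathogen-free female ICR mice were housed five per cage at 24 ± 2 °C. Inflammation was induced on the ear with TPA at 1 µg/ear, and the test agent was applied per ear. Ear edema inhibition was expressed as ID50 in mg per ear.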

Row | SMILES | Activity (Raji [1]) | IC50 [2] | viability at 1000 molar ratio [3] | viability at 500 molar ratio [4] | viability at 100 molar ratio [5] | viability at 10 molar ratio [6] | Activity (Raji [7]) | Activity (Raji [8]) | Activity (Raji [9]) | ID50 (Mus musculus)
1 | C[C@@H]1O[C@@H](OC[C@H]2O[C@@H](Oc3c(-c4ccc(O)c(O)c4)oc4cc(O)cc(O)c4c3=O)[C@H](O)[C@@H](O)[C@@H]2O)[C@H](O)[C@H](O)[C@H]1O [RUTIN] | 100% | 578 molar ratio | 70% | > 80% | > 80% | > 80% | – | – | – | –
2 | CCCCOC(=O)[C@H]1O[C@@H](O[C@H]2CC[C@]3(C)[C@H]4CC=C5[C@@H]6CC(C)(C)CC[C@]6(C(=O)O[C@@H]6O[C@H](CO)[C@@H](O)[C@H](O)[C@H]6O)CC[C@@]5(C)[C@]4(C)CC[C@H]3C2(C)C)[C@H](O)[C@@H](O[C@@H]2O[C@H](CO)[C@H](O)[C@H](O)[C@H]2O)[C@@H]1O | 100% | 471 molar ratio | 70% | > 80% | > 80% | > 80% | 5.4% | 41.5% | 70.1% | 0.06 mg
3 | COc1cc(-c2oc3cc(O)cc(O)c3c(=O)c2O[C@@H]2O[C@H](CO[C@@H]3O[C@@H](C)[C@H](O)[C@@H](O)[C@H]3O)[C@@H](O)[C@H](O)[C@H]2O[C@@H]2O[C@@H](C)[C@H](O)[C@@H](O)[C@H]2O)ccc1O | 100% | 592 molar ratio | 70% | > 80% | > 80% | > 80% | 19.6% | 64.8% | 86% | –
4 | COC(=O)[C@H]1O[C@@H](O[C@H]2CC[C@]3(C)[C@H]4CC=C5[C@@H]6CC(C)(C)CC[C@]6(C(=O)O[C@@H]6O[C@H](CO)[C@@H](O)[C@H](O)[C@H]6O)CC[C@@]5(C)[C@]4(C)CC[C@H]3C2(C)C)[C@H](O[C@@H]2O[C@H](CO)[C@@H](O)[C@H](O)[C@H]2O)[C@@H](O[C@@H]2O[C@H](CO)[C@H](O)[C@H](O)[C@H]2O)[C@@H]1O | 100% | 487 molar ratio | 70% | > 80% | > 80% | > 80% | 16% | 53.6% | 77.8% | 0.06 mg
5 | C[C@]12CCC(=O)C=C1CC[C@@H]1[C@@H]2[C@@H](O)C[C@@]2(C)[C@H]1CC[C@]2(O)C(=O)CO [HYDROCORTISONE] | – | – | – | – | – | – | – | – | – | 0.03 mg
6 | COC(=O)[C@H]1O[C@@H](O[C@H]2CC[C@]3(C)[C@H]4CC=C5[C@@H]6CC(C)(C)CC[C@]6(C(=O)O[C@@H]6O[C@H](CO)[C@@H](O)[C@H](O)[C@H]6O)CC[C@@]5(C)[C@]4(C)CC[C@H]3C2(C)C)[C@H](O)[C@@H](O[C@@H]2O[C@H](CO)[C@H](O)[C@H](O)[C@H]2O)[C@@H]1O | 100% | 480 molar ratio | 70% | > 80% | > 80% | > 80% | 14.4% | 52.1% | 74.3% | 0.1 mg
7 | COc1cc(-c2oc3cc(O)cc(O)c3c(=O)c2O[C@@H]2O[C@H](CO)[C@@H](O)[C@H](O)[C@H]2O[C@@H]2O[C@@H](C)[C@H](O)[C@@H](O)[C@H]2O)ccc1O | 100% | 574 molar ratio | 70% | > 80% | > 80% | > 80% | 14.1% | 60% | 81.1% | –
8 | CC1=C(/C=C/C(C)=C/C=C/C(C)=C/C=C/C=C(C)/C=C/C=C(C)/C=C/C2=C(C)CCCC2(C)C)C(C)(C)CCC1 [BETA CAROTENE] | 100% | 397 molar ratio | – | > 80% | > 80% | > 80% | 8.6% | – | – | –
9 | COc1cc(-c2oc3cc(O)cc(O)c3c(=O)c2O[C@@H]2O[C@H](CO[C@@H]3O[C@@H](C)[C@H](O)[C@@H](O)[C@H]3O)[C@@H](O)[C@H](O)[C@H]2O)ccc1O [NARCISSIN] | 100% | 585 molar ratio | 70% | > 80% | > 80% | > 80% | 16.3% | 62.4% | 84.3% | –
10 | CC1(C)CC[C@]2(C(=O)O[C@@H]3O[C@H](CO)[C@@H](O)[C@H](O)[C@H]3O)CC[C@]3(C)C(=CC[C@@H]4[C@@]5(C)CC[C@H](O[C@@H]6O[C@H](C(=O)O)[C@@H](O)[C@H](O[C@@H]7O[C@H](CO)[C@H](O)[C@H](O)[C@H]7O)[C@H]6O[C@@H]6O[C@H](CO)[C@@H](O)[C@H](O)[C@H]6O)C(C)(C)[C@@H]5CC[C@]43C)[C@@H]2C1 [CALENDULAGYCOSIDE A] | 75.3% | 484 molar ratio | 70% | > 80% | > 80% | > 80% | 15.8% | 52.3% | 75.3% | 0.32 mg
11 | COc1ccc2c(c1)c(CC(=O)O)c(C)n2C(=O)c1ccc(Cl)cc1 [INDOMETHACIN] | – | – | – | – | – | – | – | – | – | 0.3 mg
12 | CC1(C)CC[C@]2(C(=O)O[C@@H]3O[C@H](CO)[C@@H](O)[C@H](O)[C@H]3O)CC[C@]3(C)C(=CC[C@@H]4[C@@]5(C)CC[C@H](O[C@@H]6O[C@H](C(=O)O)[C@@H](O)[C@H](O[C@@H]7O[C@H](CO)[C@H](O)[C@H](O)[C@H]7O)[C@H]6O)C(C)(C)[C@@H]5CC[C@]43C)[C@@H]2C1 [CALENDULAGYCOSIDE C] | 100% | 475 molar ratio | 70% | > 80% | > 80% | > 80% | 13.2% | 51% | 73.1% | 0.2 mg
13 | O=c1c(O[C@@H]2O[C@H](CO)[C@@H](O)[C@H](O)[C@H]2O)c(-c2ccc(O)c(O)c2)oc2cc(O)cc(O)c12 [ISOQUERCETIN] | 100% | 570 molar ratio | 70% | > 80% | > 80% | > 80% | 14.1% | 58% | 78.5% | –
14 | CCCCOC(=O)[C@H]1O[C@@H](O[C@H]2CC[C@]3(C)[C@H]4CC=C5[C@@H]6CC(C)(C)CC[C@]6(C(=O)O[C@@H]6O[C@H](CO)[C@@H](O)[C@H](O)[C@H]6O)CC[C@@]5(C)[C@]4(C)CC[C@H]3C2(C)C)[C@H](O[C@@H]2O[C@H](CO)[C@@H](O)[C@H](O)[C@H]2O)[C@@H](O[C@@H]2O[C@H](CO)[C@H](O)[C@H](O)[C@H]2O)[C@@H]1O | 100% | 480 molar ratio | 70% | > 80% | > 80% | > 80% | 10.6% | 43.2% | 71.6% | 0.06 mg
